In brackets after ≈: the same amount, converted by molar mass. Several values for one entry are separate records, joined by “and”; a condition that tells them apart may be missing. Equal values may be shown once.

Test [1] in a line: Tested for cytotoxicity in the multiple tumor disk diffusion soft agar assay at the dose of 15 ug/disk against solid tumor C38; U = 32 uM. It counts as functional, Mus musculus. The method in brief: (§1)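 Soft agar disk diffusion: bottom layer 0.8% noble agar, top layer 0.47% noble agar, both in 1:1 CMRL-Fischer medium with 11% horse serum. Top layer seeded with 5×10^3 L1210 cells or 10^6 solid tumor cells (C38, PO3). Drug applied on a dried 6-mm filter-paper disk. Incubation 7-11 days. Inhibition zone measured by inverted microscope, in units (1 unit = 30 μm).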

Test [2] deals with P388. Nature of the test: In vivo T/C (survival time treated/survival time control x 100) was determined against P388 leukemia cells at 20 mg/Kg. The class given is functional, Mus musculus. The method in brief:
(§2)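 B6D2 F1 mice, at least five per group, were inoculated ip on day 0 with 10^6 viable P388 cells (25 mL/kg). Compounds were dissolved in distilled water and given ip (25 mL/kg) daily on days 1–4. Mortality was checked daily, with necropsy of dead animals. T/C×100 was median survival, treated versus control. Survivors beyond 50 days counted as cured and were excluded from the median.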

The subject of test [3] is P388. Nature of the test: In vitro cytotoxicity was determined against P388 leukemia cells. It counts as functional. Conditions: Mus musculus, read-out: ID50 (the source's name). The method in brief:
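P388 cells in exponential growth, RPMI 1640 with 2 mM glutamine, 10 μM 2-mercaptoethanol and 10% FCS, 5% CO2, 37 °C. Cells at 10^5 cells/mL. Drugs in distilled water added on day 0. Cells counted by Coulter counter after 96 h. ID50 (μg/mL, 50% inhibition of proliferation) estimated by regression of concentration/response data.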

In test [4] the test system is L1210. Nature of the test: Tested for cytotoxicity in the multiple tumor disk diffusion soft agar assay at the dose of 15 ug/disk against leukemia L1210; U = 32 uM. It counts as functional, Mus musculus. The method in brief: as §1
Test [5] can be described thus: Cytotoxicity in the multiple tumor disk diffusion soft agar assay at the dose of 15 ug/disk against solid tumor C38. The class given is functional, Mus musculus. The method in brief:
as §1

Test [6] concerns L1210. Nature of the test: Cytotoxicity in the multiple tumor disk diffusion soft agar assay at the dose of 15 ug/disk against leukemia L1210. It counts as functional, Mus musculus. The method in brief:
as §1

The nature of test [7]: Cytotoxicity in the multiple tumor disk diffusion soft agar assay at the dose of 15 ug/disk against solid tumor PO3. It counts as functional, Mus musculus. The method in brief:
as §1

For test [8], the system named is P388. As to the kind of experiment: In vivo T/C (survival time treated/survival time control x 100) was determined against P388 leukemia cells at 40 mg/Kg. The class given is functional, Mus musculus. The method in brief:
as §2

For test [9], the system named is L1210. As to the kind of experiment: Tested for cytotoxicity in the multiple tumor disk diffusion soft agar assay at the dose of 15 ug/disk against leukemia L1210. It counts as functional, Mus musculus. The method in brief: as §1
The nature of test [10]: Tested for cytotoxicity in the multiple tumor disk diffusion soft agar assay at the dose of 15 ug/disk against solid tumor PO3. It counts as functional, Mus musculus. The method in brief:
as §1

Test [11] concerns L1210. Nature of the test: In vivo T/C (survival time treated/survival time control x 100) was determined against L1210 leukemia cells at 20 mg/Kg. The class given is functional, Mus musculus. The method in brief:
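B6D2 F1 mice, at least five per group, were inoculated ip on day 0 with 10^5 viable L1210 cells (25 mL/kg). Compounds were dissolved in distilled water and given ip (25 mL/kg) on days 1–4. Deaths were checked daily, with necropsy to separate tumor from toxic death. T/C×100 was median survival of treated over controls. Mice surviving over 50 days counted as cured and were excluded from the median.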

Test [12] is described as follows: Tested for cytotoxicity in the multiple tumor disk diffusion soft agar assay at the dose of 15 ug/disk against solid tumor C38. It counts as functional, Mus musculus. The method in brief:
as §1

The nature of test [13]: Tested for cytotoxicity in the multiple tumor disk diffusion soft agar assay at the dose of 15 ug/disk against solid tumor C38; range is 650-675. It counts as functional, Mus musculus. The method in brief:
as §1

Test [14] concerns P388. As to the kind of experiment: In vivo T/C (survival time treated/survival time control x 100) was determined against P388 leukemia cells at 10 mg/Kg. It counts as functional, Mus musculus. The method in brief: as §2
For test [15], the system named is L1210. Nature of the test: Tested for cytotoxicity in the multiple tumor disk diffusion soft agar assay at the dose of 15 ug/disk against leukemia L1210; range is 300-375. It counts as functional, Mus musculus. The method in brief: as §1
Test [16] can be described thus: Tested for cytotoxicity in the multiple tumor disk diffusion soft agar assay at the dose of 15 ug/disk against solid tumor PO3; range is 350-450. It counts as functional, Mus musculus. The method in brief:
as §1

For test [17], the system named is Mus musculus. As to the kind of experiment: In vivo total number of survivors was determined against P388 leukemia cells out of 5 mouse at 50 day. The class given is functional. The method in brief:
as §2

Test [18] concerns L1210. Nature of the test: Tested for cytotoxicity in the multiple tumor disk diffusion soft agar assay at the dose of 15 ug/disk against leukemia L1210; range is 0-450. It counts as functional, Mus musculus. The method in brief: as §1

Consider `Cc1cnc(NCCCN(C)C)c2c3ccc4c(O)cccc4c3n(C)c12`, for which the Cytotoxicity is recorded as 900 U in [1] and 675 U in test [4]. The “T/C x100” value in test [2] is 135. The IC50 in test [3] was determined as 0.025 µg/mL (≈ 0.069 µM).

As for `CCN(CC)CCCNc1[nH]cc(C)c2nc3c(ccc4cc(OC)ccc43)c1-2`, the Cytotoxicity in test [5] was 285 U; in [6], 200 U; in test [7], 200 U; in test [9], 325 U. Moreover, in [8], the “T/C x100” value is 131. Moreover, the IC50 in test [3] is 0.5 µg/mL (≈ 1.28 µM).

With `COc1ccc2c(ccc3[nH]c4c(C)cnc(NCCCN(C)C)c4c32)c1`, the Cytotoxicity is 750 U and 350 U in test [6]; 630 U and 300 U in [10]; 800 U and 450 U in test [12]. Also, the “T/C x100” value in [11] was found to be 127. Further, in [3], the IC50 was determined as 0.75 µg/mL (≈ 2.07 µM).

As for `CCN(CC)CCCNc1ncc(C)c2c1c1c3ccc(O)cc3ccc1n2C`, the entries for the “T/C x100” value in [2] and in [11] were 232 and 129, respectively. Also, the Cytotoxicity in test [6] was 450 U; in [13], 650 U. The IC50 in test [3] turned out to be 0.025 µg/mL (≈ 0.064 µM).

For `CCN(CC)CCCNc1[nH]cc(C)c2nc3c(ccc4ccccc43)c1-2`, the Cytotoxicity in test [5] turned out to be 460 U; in [6] it was 500 U; in [7], 200 U; in test [15] it was 300 U. Besides, the “T/C x100” value in [14] was 102. Moreover, in test [3], the IC50 was found to be 0.75 µg/mL (≈ 2.08 µM).

For the compound `Cc1cnc(NCCCN(C)C)c2c3c4ccc(O)cc4ccc3n(C)c12`, the Cytotoxicity worked out at 750 U in test [5], 350 U in [16], 350 U in test [6] and 0 U in [18]. Moreover, the “T/C x100” value came to 243 in test [2] and 127 in [11]. In test [3], the IC50 was 0.015 µg/mL (≈ 0.0414 µM). For the same compound, the Survivors in [17] is reported as 1.

As to `CCN(CC)CCCNc1ncc(C)c2c1c1ccc3cc(O)ccc3c1n2C`, the Cytotoxicity in [5] amounted to 325 U; in test [6], 300 U; in [7] it was 350 U; in [9], 400 U. Besides, the “T/C x100” value in test [2] was 124. Also, the IC50 in test [3] was 0.1 µg/mL (≈ 0.256 µM).

In the case of `CCN(CC)CCCNc1ncc(C)c2c1c1ccc3c(OC)cccc3c1n2C`, the Cytotoxicity came out at 430 U in test [5] and 450 U in [6]. Besides, the “T/C x100” value in [8] came out at 124. The IC50 in test [3] was 0.75 µg/mL (≈ 1.85 µM).

The values are drawn from ChEMBL document CHEMBL1124779, “Synthesis and antitumor activity of 1-[[(dialkylamino)alkyl]amino]-4-methyl-5H-pyrido[4,3-b]benzo[e]- and -benzo[g])indoles. A new class of antineoplastic agents” (1990).
